Experimental data published in PubChem BioAssay.
Calls of active or inactive are those of the source.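 The calls were made as follows, unless noted: active = potentiation averaged over duplicate wells exceeding buffer-only control mean by more than 3 SD; inactive = the rest.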

Tested on: not listed separately
Experiment: nonspecific flux increase, KCNQ1-free cells – parental CHO cells, counter-screen for KCNQ1 potentiator project (AID 493006;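 active = duplicate-averaged activation above buffer control mean plus 5 SD of those controls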)
Conditions: parental CHO-K1 cells, FluxOR thallium flux, at 10 µM; stronger effect = higher value
How it was run: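 Assay system: Untransfected host CHO-K1 cells with FluxOR thallium dye | Probe or stimulus: Potassium/thallium depolarization pulse | Schedule: Overnight 37 °C plating, 90 min RT dye, 20 min compound | Detection: Kinetic thallium-flux fluorescence | Read-out: Max-minus-min fluorescence over baseline, percent of buffer-to-R-L3 span | Benchmarks: Low control buffer, high control R-L3 activator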

Structure (SMILES)	outcome	activation
CC(Oc1ccc(Br)cc1)C(=O)N1CCC(C(N)=O)CC1 (centres undefined)	inactive	–
CCSc1nnc(NS(=O)(=O)c2ccc(OC)cc2)s1	inactive	–
COc1ccc(C(=O)N2CCC(n3nccc3NC(=O)C3CCOC3)CC2)cc1 (centres undefined)	inactive	–
CN(CC(=O)Nc1ccc(F)c(F)c1F)C(=O)CC1OC(=O)c2ccccc21 (centres undefined)	inactive	–
C=CCn1c(=S)[nH]c2scc(-c3ccc(C)o3)c2c1=O	–	550% (active)
COCCCNc1nc2ccccc2nc1NS(=O)(=O)c1cccs1	inactive	–
S=C1NC2(CCCCC2)Cc2ccccc21	inactive	–
CS(=O)(=O)NN1C(=O)c2ccccc2NC1c1ccccc1F (centres undefined)	–	143% (active)
CC(=O)Nc1nc2c(F)cccc2s1	inactive	–
CC(=O)c1c(C)[nH]c(C(=O)OCc2nc3ccsc3c(=O)[nH]2)c1C	inactive	–
Fc1ccc(SCCc2ccncc2)cc1	inactive	–
CCOc1ccc(C(C#N)N2CCOCC2)cc1OC (centres undefined)	inactive	–
CNCc1ccccc1Sc1cccc2ccccc12	inactive	–
COc1ccc(S(=O)(=O)NCCCN2CCOCC2)cc1F	inactive	–
CC1=NN(C(N)=S)C(=O)C1N=Nc1cccc(Cl)c1C (centres undefined)	–	1010% (active)
COc1ccc(NC(=O)CC2C(=O)N(c3ccc(Cl)cc3)C(=S)N2NC(=O)c2cccc(F)c2)cc1 (centres undefined)	inactive	–
CCCCn1c(=S)[nH]c2ccccc2c1=O	–	160% (active)
FC(F)Sc1nc2ccccc2[nH]1	–	154% (active)
Cc1nn2c(c1-c1ccccc1)NC1=C(C(=O)CCC1)C2c1ccccc1 (centres undefined)	inactive	–
COCCN1CCCC(CNCc2cn(C)nc2-c2ccc(Oc3ccccc3)cc2)C1 (centres undefined)	inactive	–

Target: Potassium voltage-gated channel subfamily KQT member 1 (Homo sapiens) (UniProt P51787)
Sequence (P51787 whole entry, looked up): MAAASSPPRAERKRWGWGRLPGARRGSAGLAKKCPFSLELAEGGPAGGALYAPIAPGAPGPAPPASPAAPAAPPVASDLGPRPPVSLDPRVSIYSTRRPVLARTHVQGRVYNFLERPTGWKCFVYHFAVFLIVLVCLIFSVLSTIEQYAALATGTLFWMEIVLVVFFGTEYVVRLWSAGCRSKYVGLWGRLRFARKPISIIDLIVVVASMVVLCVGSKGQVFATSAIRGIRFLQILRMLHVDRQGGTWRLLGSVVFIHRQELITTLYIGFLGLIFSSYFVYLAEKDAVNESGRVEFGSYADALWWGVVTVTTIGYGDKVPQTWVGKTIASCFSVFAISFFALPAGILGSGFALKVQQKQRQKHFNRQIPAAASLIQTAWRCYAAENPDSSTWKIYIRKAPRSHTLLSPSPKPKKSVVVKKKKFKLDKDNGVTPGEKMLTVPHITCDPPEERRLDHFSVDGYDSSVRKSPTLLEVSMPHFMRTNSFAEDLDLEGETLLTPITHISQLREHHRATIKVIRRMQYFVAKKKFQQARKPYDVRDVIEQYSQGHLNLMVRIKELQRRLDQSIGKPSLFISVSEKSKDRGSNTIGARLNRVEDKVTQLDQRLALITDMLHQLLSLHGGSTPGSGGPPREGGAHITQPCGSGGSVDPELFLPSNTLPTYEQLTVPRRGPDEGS
Experiment: enhancement of KCNQ1 channel thallium flux – FluxOR thallium flux, CHO cells, duplicates, confirmation (AID 493007);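 as to outcome: cells depolarized by a potassium plus thallium sulfate stimulus after compound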
Conditions: KCNQ1 cell line, FluxOR thallium flux fluorescence, at 10 µM; stronger effect = higher value, % of reference activator effect, buffer zero
How it was run: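 Material: KCNQ1-expressing CHO cell line; Incubation: FluxOR dye loading 90 min, compound exposure 20 min, room temperature; Detection: FluxOR Tl+ flux fluorescence, 10 s baseline plus 110 s recording; Read-out: percent activation between buffer and R-L3 responses; Control set: buffer-only wells as 0% and R-L3 activator as 100%; Replication: duplicate wells per compound.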

Structure (SMILES)	outcome	potentiation
COc1ccccc1OCCc1nnc(N)s1	inactive	–
O=C(Nc1cccc2cccnc12)c1ccc(Br)o1	inactive	–
CC(=O)c1c(N2CCCC2)[nH]c(-c2ccccc2)nc1=S	inactive	–
CCOc1ccc(NC(=O)CN(C)C(=O)c2c(-c3c(F)cccc3Cl)noc2C)cc1OCC	inactive	–
C/C(=N/NC(=O)c1cc(C2CC2)[nH]n1)c1cccs1	–	31.5% (active)
Cc1cccc(C)c1NC(=S)NC(=O)c1ccc(Br)o1	–	122% (active)
O=C(CC(=O)c1ccccc1O)c1cccc(F)c1	–	50.5% (active)
O=C(c1ccco1)N1CCN(S(=O)(=O)c2ccc(F)cc2)CC1	inactive	–
Cc1ccnc(NS(=O)(=O)c2ccc(NC(=O)C34CC5CC(CC(C5)C3)C4)cc2)n1	inactive	–
CCc1ccc2[nH]c(O)c(N=Nc3nc(-c4ccccc4)cs3)c2c1	–	178% (active)
Cc1cccc(C(=O)Oc2csc(=S)n2C(=O)c2cccc(C)c2)c1	–	27% (active)
CC1SCC(=NOCc2c(Cl)cccc2Cl)CS1 (centres undefined)	inactive	–
CCC1CCCCN1C(=S)NC(=O)c1cccs1 (centres undefined)	–	216% (active)
COc1ccc(/C=C2/S/C(=N/N=C3\CC4CCC3(C)C4(C)C)NC2=O)cc1 (centres undefined)	–	21% (active)
Cn1ncc2c(O/N=C(\N)c3ccc(C(F)(F)F)cc3)ncnc21	inactive	–
CCOC(=O)c1c(NC(=S)NCC2CCCO2)sc(C)c1C (centres undefined)	inactive	–
O=C(NCc1ccccc1)c1onc(CSc2ccc(F)cc2)c1C(=O)NCCCN1CCOCC1	inactive	–
CCCCC(Nc1ncnc2ccccc12)C(=O)O (centres undefined)	inactive	–
C=CCn1c(N)c(C(=O)Nc2ccc(C)cc2)sc1=S	inactive	–
CC(Oc1ccc(Br)cc1)C(=O)N1CCC(C(N)=O)CC1 (centres undefined)	inactive	–

Structure (SMILES)	outcome	potentiation
CCSc1nnc(NS(=O)(=O)c2ccc(OC)cc2)s1	inactive	–
COc1ccc(C(=O)N2CCC(n3nccc3NC(=O)C3CCOC3)CC2)cc1 (centres undefined)	inactive	–
CN(CC(=O)Nc1ccc(F)c(F)c1F)C(=O)CC1OC(=O)c2ccccc21 (centres undefined)	inactive	–
C=CCn1c(=S)[nH]c2scc(-c3ccc(C)o3)c2c1=O	–	276% (active)
COCCCNc1nc2ccccc2nc1NS(=O)(=O)c1cccs1	inactive	–
S=C1NC2(CCCCC2)Cc2ccccc21	inactive	–
CS(=O)(=O)NN1C(=O)c2ccccc2NC1c1ccccc1F (centres undefined)	–	32.5% (active)
CC(=O)Nc1nc2c(F)cccc2s1	inactive	–
CC(=O)c1c(C)[nH]c(C(=O)OCc2nc3ccsc3c(=O)[nH]2)c1C	inactive	–
Fc1ccc(SCCc2ccncc2)cc1	inactive	–
CCOc1ccc(C(C#N)N2CCOCC2)cc1OC (centres undefined)	inactive	–
CNCc1ccccc1Sc1cccc2ccccc12	inactive	–
COc1ccc(S(=O)(=O)NCCCN2CCOCC2)cc1F	inactive	–
CC1=NN(C(N)=S)C(=O)C1N=Nc1cccc(Cl)c1C (centres undefined)	–	665% (active)
COc1ccc(NC(=O)CC2C(=O)N(c3ccc(Cl)cc3)C(=S)N2NC(=O)c2cccc(F)c2)cc1 (centres undefined)	inactive	–
CCCCn1c(=S)[nH]c2ccccc2c1=O	–	50.5% (active)
FC(F)Sc1nc2ccccc2[nH]1	inactive	–
Cc1nn2c(c1-c1ccccc1)NC1=C(C(=O)CCC1)C2c1ccccc1 (centres undefined)	inactive	–
COCCN1CCCC(CNCc2cn(C)nc2-c2ccc(Oc3ccccc3)cc2)C1 (centres undefined)	inactive	–
